Reference: PMC6279569 (Clinical cancer research : an official journal of the …, 2018)

What was measured:
[1] = test system: HR-mediated DSB repair in DR-GFP cells; experiment: Double stranded DNA break repair assay, DR-GFP; type: cell-based
Summary of the method: (§1)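 U2OS-derived reporter lines carry stable GFP reporters: DR-GFP for HR and EJ5-GFP for end joining. Cells were grown in DMEM/10% FBS, seeded at 2.5×10⁴ cells/cm² and attached overnight. They were lipofected with an I-SceI expression plasmid; after 3 h, medium was replaced with fresh medium containing test compound at various concentrations (DMSO control). GFP-positive fraction was measured by flow cytometry 3 d post-transfection, relative to control.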

[2] = test system: γH2A.X, caspase-3 and caspase-9 in cancer cells; experiment: Western blot, cancer cells; type: cell-based, human
Summary of the method: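 Conditions: SK-N-DZ cells with 3 µM AOH39 for 0, 6 or 24 h; cancer cells with 500 nM AOH1160 for the indicated times. Cells were lysed in Laemmli buffer, sonicated, run on 4–12% SDS-PAGE and blotted to nitrocellulose. After 5% milk block, blots were probed for γH2A.X, total H2A.X, cleaved and full-length caspase-3, and cleaved caspase-9. Detection used peroxidase secondaries and ECL.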

[3] = test system: EJ-mediated DSB repair in EJ5-GFP cells; experiment: Double stranded DNA break repair assay, EJ5-GFP; type: cell-based; details: 4 µM AOH39
Summary of the method: as §1

SK-N-DZ and H524 cells = experiment: Cell cycle analysis by PI flow cytometry, cancer cells; type: cell-based, human
human TRβ = molecular target: T1, human TRβ (Homo sapiens, UniProt P10828); experiment: Human thyroid hormone receptor beta; type: cell-based; details: various concentrations, 24 h
T1 sequence (P10828 1-461): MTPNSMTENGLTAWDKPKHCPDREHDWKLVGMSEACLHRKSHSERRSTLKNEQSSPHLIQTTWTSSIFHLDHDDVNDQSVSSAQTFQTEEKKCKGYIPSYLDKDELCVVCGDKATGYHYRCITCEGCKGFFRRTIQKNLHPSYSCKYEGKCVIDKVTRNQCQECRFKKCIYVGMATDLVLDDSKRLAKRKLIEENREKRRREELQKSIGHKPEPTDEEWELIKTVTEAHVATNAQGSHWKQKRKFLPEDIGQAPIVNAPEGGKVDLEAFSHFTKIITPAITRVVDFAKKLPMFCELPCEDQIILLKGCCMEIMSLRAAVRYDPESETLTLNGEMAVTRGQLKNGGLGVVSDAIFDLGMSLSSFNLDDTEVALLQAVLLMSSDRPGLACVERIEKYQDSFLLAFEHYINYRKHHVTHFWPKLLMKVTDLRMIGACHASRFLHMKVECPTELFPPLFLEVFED
Summary of the method: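 Commercial reporter cells constitutively expressing human TRβ, with luciferase driven by a TRβ-responsive promoter. Treated for 24 h with various concentrations of T3 (reference agonist) or test compound. TRβ activity read as luciferase relative luminescence units on a plate reader.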

normal neural stem cells = experiment: Cell growth of normal neural stem cells; type: cell-based; details: 1 µM, 72 hours; NSC005-007
Summary of the method: (§2)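 Cells derived from WHO grade IV glioblastoma or primary brain tissue, grown as neurospheres in DMEM/F12 with 20 ng/ml EGF, 20 ng/ml FGF, 5 µg/ml heparin, B27 and 2 mM L-glutamine. Seeded at 5 × 10³/ml or 3 × 10⁴/ml. Given DMSO or 1 µM compound for 72 h. Growth read by CellTiter-Glo luminescence relative to DMSO control, ± S.D.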

carboxyl esterase, ES-1 = molecular target: T2, carboxyl esterase, ES-1 (Mus musculus, UniProt P23953); experiment: Stability in plasma, rodent; type: in vitro ADME
T2 sequence (P23953 19-554): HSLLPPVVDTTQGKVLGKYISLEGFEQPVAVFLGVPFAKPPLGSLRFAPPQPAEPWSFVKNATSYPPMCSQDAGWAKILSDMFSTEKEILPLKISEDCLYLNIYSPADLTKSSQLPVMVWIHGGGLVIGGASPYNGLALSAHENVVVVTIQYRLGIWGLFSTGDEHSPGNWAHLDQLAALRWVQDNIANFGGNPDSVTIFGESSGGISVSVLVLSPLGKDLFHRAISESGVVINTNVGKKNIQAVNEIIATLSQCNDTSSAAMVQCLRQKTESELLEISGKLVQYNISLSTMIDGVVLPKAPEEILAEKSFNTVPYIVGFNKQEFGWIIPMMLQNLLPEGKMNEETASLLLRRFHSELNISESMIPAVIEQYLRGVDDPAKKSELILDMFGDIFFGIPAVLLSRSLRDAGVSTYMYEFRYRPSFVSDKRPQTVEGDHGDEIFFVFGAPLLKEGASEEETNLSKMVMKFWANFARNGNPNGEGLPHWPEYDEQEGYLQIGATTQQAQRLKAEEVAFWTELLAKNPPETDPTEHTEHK
Summary of the method: (§3)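 Test compound was incubated in plasma at 37 °C, with aliquots removed at various times. Remaining parent was quantified by LC-MS/MS (UPLC gradient, positive-ion electrospray) and expressed as percent of input concentration.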

[4] = Stability in plasma, human; type: in vitro ADME; details: 37°C
Summary of the method: as §3

[5] = Stability in plasma, canine; type: in vitro ADME; details: 37°C
Summary of the method: as §3

[6] = mouse, in vivo
SK-N-DZ cells = experiment: TUNEL assay, cancer cells; type: cell-based, human; details: 500 nM AOH1160, 24 h
Summary of the method: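 Cells were seeded at 1×10⁵/ml on chamber slides. Once attached, they were treated 24 h with 500 nM test compound, then fixed. Apoptosis was detected by TUNEL with a TMR red in situ cell death kit; red TMR fluorescence marks free DNA ends.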

[7] = Stability in plasma, Es1e/SCID mice; type: in vitro ADME; details: Es1^e/SCID mouse plasma, 37°C
Summary of the method: as §3

[8] = Stability in plasma, monkey; type: in vitro ADME; details: 37°C
Summary of the method: as §3

Recombinant human PCNA = Recombinant human PCNA (Homo sapiens, UniProt P12004); experiment: Saturation Transfer Difference; type: binding; details: T3 50 µM, AOH1160 expected 16 µM, 1 µM PCNA
Summary of the method: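 Recombinant human PCNA (1 µM) in 15 mM D₂O phosphate buffer, pH 7.2, with 10 µM deuterated DTT and 2% D₆-DMSO. T3 (50 µM) was run with and without test compound; 4 µM DSS served as internal reference for ligand concentration. Spectra were taken at 25 °C, 700 MHz, cryoprobe. Saturation was at 0.9 ppm and reference at −30 ppm, acquired interleaved. STD = (I_Ref − I_STD)/I_Ref.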

SK-N-DZ NB cells = experiment: Clonogenic assay with cisplatin, SK-N-DZ; type: cell-based, human; details: 500 nM AOH1160, 18 h
Summary of the method: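 300 SK-N-DZ cells per 60-mm dish, attached overnight, then treated 18 h with or without various cisplatin concentrations, with or without 500 nM test compound. After two washes, cells were grown 3 weeks in fresh medium changed every 3 d. Colonies were stained with 0.5% crystal violet and counted. Combination index used the Bliss independence model: CI = (E_A+E_B−E_A*E_B)/E_AB.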

[9] = test system: SK-N-BE(2)c, H82 and H526 cells; experiment: DNA combing analysis of replication fork extension; type: cell-based, human; details: 0.2 µM, 20 minutes, vs untreated control
Summary of the method: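 Synchronized S-phase cells (DMEM, 10% FBS) pulsed with CldU for 10 min, washed, then IdU for 20 min with or without 0.2 µM compound. Cells lysed on slides and DNA fibres spread. Fibres immunostained for CldU (green) and IdU (red). Segment lengths from more than 30 fibres averaged ± SD. IdU lengths compared with the untreated control by Student's t-test.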

[10] = test system: non-malignant cells (PBMC, 7SM0032, MCF10A, mammary epithelial cells, small airway epithelial cells); experiment: Cell growth, CellTitor-Glo assay, non-malignant cells; type: cell-based; details: human PBMCs, 7SM0032 cells
Pharmacokinetic = type: in vivo, ES1^e/SCID mice
Summary of the method: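 Test compound was dissolved at 60 °C under nitrogen in vehicle (Kolliphor HS 15, Poloxamer 407, BHA, BHT, propyl gallate). It was diluted to 4 mg/mL in 1:1 water:vehicle just before dosing and given orally at 40 mg/kg to male and female ES1^e/SCID mice. Plasma was taken by cardiac puncture at 0–24 h (3 male + 3 female per time point). Levels were measured by LC-MS/MS (positive ESI, MRM); PK parameters were derived by non-compartmental analysis.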

glioblastoma stem cells = experiment: Cell growth of glioblastoma stem cells; type: cell-based, human; details: 1 µM, 72 hours; PBT003, PBT707, PBT017
Summary of the method: as §2

7SM0032 and SAEC cells = experiment: Cell cycle analysis by PI flow cytometry, non-malignant cells; type: cell-based, human; details: 500 nM AOH1160
Summary of the method: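 7SM0032 cells (hEPM-1 medium) and SAEC (SAGM medium), 37°C, 5% CO2. Seeded at 1×10⁵/ml and attached overnight. Exposed to 500 nM test compound for the indicated time (methods: 6 or 24 h). Fixed in 60% ethanol, stained with propidium iodide, and analysed by flow cytometry. Cell-cycle populations, including sub-G1, were modelled from PI intensity.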

[11] = test system: xenograft tumors of SK-N-BE(2)c, SK-N-AS, MDA-MB-468 and H82; experiment: In vivo xenograft tumor model; details: 40 mg/kg once daily by oral gavage
γH2A.X in 7SM0032 cells = experiment: Western blot, non-malignant cells; type: cell-based, human; details: 500 nM AOH1160
Summary of the method: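 7SM0032 cells treated with 500 nM compound for the indicated times, then lysed directly in Laemmli buffer on the plate. Immunoblot membranes blocked in 5% nonfat milk and probed with anti-γH2A.X. Detection with peroxidase-conjugated secondary antibody and ECL.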

7SM0032 cells = experiment: TUNEL assay, non-malignant cells; type: cell-based; details: 500 nM AOH1160, 24 h
Summary of the method: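 7SM0032 cells (hEPM-1 medium, 37°C, 5% CO2) seeded at 1×10⁵/ml on chamber slides. Once attached, treated with 500 nM compound for 24 h. Fixed and labelled by TUNEL using a TMR-red in situ cell death kit. Red fluorescence at free DNA ends scored as apoptotic cells.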

Recombinant human PCNA, sequence (P12004 whole entry): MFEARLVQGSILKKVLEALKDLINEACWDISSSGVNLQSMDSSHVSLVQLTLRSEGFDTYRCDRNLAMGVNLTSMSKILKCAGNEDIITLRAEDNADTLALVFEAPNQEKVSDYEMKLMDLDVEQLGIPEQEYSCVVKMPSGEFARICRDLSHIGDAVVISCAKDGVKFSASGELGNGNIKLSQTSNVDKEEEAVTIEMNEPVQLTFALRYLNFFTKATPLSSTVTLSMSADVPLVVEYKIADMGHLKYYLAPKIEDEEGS

Compound: O=C(CNC(=O)c1cccc2ccccc12)Nc1ccccc1Cc1ccccc1 [AOH39]
- HR-mediated DNA repair ([1]; 4 µM AOH39): inhibited HR-mediated DNA repair
- intracellular γH2A.X levels ([2]; SK-N-DZ, 3 µM AOH39): enhanced intracellular γH2A.X levels
- EJ-mediated DNA repair [3]: without exerting any statistically significant effect on EJ
- cell cycle effect (SK-N-DZ and H524 cells; SK-N-DZ, 3 µM AOH39, 6 or 24 h): caused cell cycle arrest of cancer cells at the S and, to a larger degree, G2/M phases
- apoptosis (sub-G1 population) (SK-N-DZ and H524 cells; SK-N-DZ, 3 µM AOH39, 24 h): cancer cells start to die through apoptosis
- thyroid hormone activity in TR reporter assay (human TRβ): neither AOH1160 nor AOH39 showed any thyroid hormone activity

Compound: O=C(CNC(=O)c1cccc2ccccc12)Nc1ccccc1Oc1ccccc1 [AOH1160]
- growth of normal neural stem cells (normal neural stem cells): without significantly affecting the growth of normal neural stem cells
- sensitivity to cleavage by ES-1 (carboxyl esterase, ES-1; amide hydrolysis): sensitive to cleavage by the carboxyl esterase, ES-1
- stability in plasma (carboxyl esterase, ES-1; rodent plasma, 37°C): not stable
- stability in plasma [4]: stable
- stability in plasma [5]: stable
- toxicity in repeated dose study [6]: No significant toxicity was observed
- apoptosis by TUNEL (SK-N-DZ cells): increase in apoptosis
- HR-mediated DNA repair ([1]; various concentrations of AOH1160): blocks DNA repair in DR-GFP
- stability in plasma [7]: stable
- stability in plasma [8]: stable
- effect on STD values of T3 (Recombinant human PCNA): caused reduction of STD values of T3
- caspase activation ([2]; cancer cells, 500 nM AOH1160): activation of caspase-3 and caspase-9
- γH2A.X levels ([2]; cancer cells, 500 nM AOH1160): increases γH2A.X levels
- sensitivity to cisplatin, colony formation (SK-N-DZ NB cells): more sensitive to cisplatin treatment in the presence of AOH1160
- length of IdU-incorporated DNA strands (replication fork extension) [9]: significantly shorter IdU-incorporated DNA strands
- apoptosis (sub-G1 population) (SK-N-DZ and H524 cells; 500 nM AOH1160): promotes apoptosis
- cell cycle effect (SK-N-DZ and H524 cells; neuroblastoma and small cell lung cancer cells, 500 nM AOH1160): causes cell cycle arrest
- concentration up to which not significantly toxic [10]: at least 5 µM
- half-life in vivo (Pharmacokinetic; PO, 40 mg/kg): about 3.5 h
- oral availability (Pharmacokinetic; PO, 40 mg/kg): available to the animal through the oral dosing route
- peak concentration (CMAX) (Pharmacokinetic; PO, 40 mg/kg): well above the calculated IC50 of most cancer cell lines
- metabolites in animal plasma (Pharmacokinetic; mouse, in vivo): Metabolites derived from AOH1160 hydroxylation were observed
- thyroid hormone activity in TR reporter assay (human TRβ): neither AOH1160 nor AOH39 showed any thyroid hormone activity
- growth of glioblastoma stem cells (glioblastoma stem cells): inhibited the growth of glioblastoma stem cells
- cell cycle profiles of non-malignant cells (7SM0032 and SAEC cells): doesn’t significantly change the cell cycle profiles
- tumor burden ([11]; vs vehicle): significantly reduced tumor burden
- death or weight loss ([11]; data not shown): did not cause any death or significant weight loss
- maximum concentration achievable under STD NMR condition (15 mM D2O phosphate buffer, 2% D6-DMSO, determined by 1D NMR spectra): approximately 14.5 µM
- permeability (not told): high permeability
- intracellular γH2A.X level in non-malignant cells (γH2A.X in 7SM0032 cells): Nor does it increase intracellular γH2A.X level
- apoptosis by TUNEL in non-malignant cells (7SM0032 cells): Nor does it increase intracellular γH2A.X level (Fig 4b) or induce apoptosis
